Experiment [1] deals with T1, Estrogen receptor (Rattus norvegicus) (UniProt P06211+Q62986). The experiment in a line: Relative binding affinity against estrogen receptor(ER). In kind it is protein assay. In outline:
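Uterine cytosol from immature rats primed s.c. with 0.1 μg E₂ 24 h before sacrifice, one uterine equivalent per mL TEA buffer (pH 7.4, 7% DMF). Incubated 18-20 h at 4 °C with ³H-E₂ (5 × 10⁻⁹ M) and competitor at 10⁻⁴–10⁻⁹ M, in triplicate. Charcoal-dextran separation for 20 min, then scintillation counting.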

In experiment [2] the target is T1, Estrogen receptor (Rattus norvegicus).
For experiment [3] the target is unchanged. The source holds these as a separate data set.
Experiment [4] concerns Anti-estrogen binding site (AEBS) (Rattus norvegicus). As to the kind of experiment: Relative binding affinity against Antiestrogen binding site(AEBS).

Turning to `COc1ccc2c(c1)OC(c1ccc(OCCN3CCCCC3)cc1)C(c1ccccc1)=C2` (stereo not given), the relative binding affinity (RBA) in experiment [1] amounted to 0.02; in experiment [4], 21. In addition, the results for the Mean weight in experiment [2] and in experiment [3] were 43.1 mg and 22.6 mg, respectively.
As for `O=C(c1ccc(OCCN2CCCC2)cc1)c1c(-c2ccc(O)cc2)sc2cc(O)ccc12`, the results for the relative binding affinity (RBA) in experiment [1] and in experiment [4] were 93 and 6.5, respectively. Also, the Mean weight in experiment [2] was found to be 25.6 mg; in experiment [3] it was 25.5 mg.
With `Oc1ccc(C2=Cc3ccc(O)cc3OC2c2ccc(OCCN3CCCCC3)cc2)cc1` (stereo not given), the relative binding affinity (RBA) in experiment [1] came to 49; in experiment [4], 2.2. The values for the Mean weight in experiment [2] and in experiment [3] were 12.4 mg and 10.6 mg, respectively.
As for `C1=C(c2ccccc2)C(c2ccc(OCCN3CCCCC3)cc2)Oc2ccccc21` (stereo not given), the Mean weight in experiment [2] amounted to 18.6 mg; in experiment [3] it was 15.3 mg. Further, in experiment [4], the relative binding affinity (RBA) was found to be 225.
With `Oc1ccc(C2=Cc3ccc(O)cc3OC2c2ccc(O)cc2)cc1` (stereo not given), in experiment [1], the relative binding affinity (RBA) was found to be 2.2. Also, the values for the Mean weight in experiment [2] and in experiment [3] were 44.2 mg and 14.2 mg, respectively.
As to `Oc1ccc2c(c1)OC(c1ccc(OCCN3CCCCC3)cc1)C(c1ccccc1)=C2` (stereo not given), the relative binding affinity (RBA) came to 9.5 in experiment [1] and 13 in experiment [4]. The figures for the Mean weight in experiment [2] and in experiment [3] were 21.2 mg and 15.2 mg, respectively.
Regarding `COc1ccc(C2=C(C(=O)c3ccc(OCCN4CCCC4)cc3)c3ccccc3CC2)cc1`, the relative binding affinity (RBA) in experiment [1] came out at 8; in experiment [4], 25. Besides, the Mean weight turned out to be 29.1 mg in experiment [2] and 18.6 mg in experiment [3].
With `Oc1ccc(C2=Cc3ccccc3OC2c2ccc(OCCN3CCCCC3)cc2)cc1` (stereo not given), the relative binding affinity (RBA) in experiment [1] worked out at 4.2; in experiment [4], 14. Besides, the values for the Mean weight in experiment [2] and in experiment [3] were 11.6 mg and 10.4 mg, respectively.

The values above are taken from ChEMBL document CHEMBL1125033, “Structure-activity relationship of antiestrogens. Phenolic analogues of 2,3-diaryl-2H-1-benzopyrans” (J Med Chem, 1990).
